Data on 24 compounds can be found in ChEMBL document CHEMBL4616666, “Discovery of SHP2-D26 as a First, Potent, and Effective PROTAC Degrader of SHP2 Protein” (J Med Chem, 2020).

The target of test [1] is T1, von Hippel-Lindau disease tumor suppressor/Tyrosine-protein phosphatase non-receptor type 11 (Homo sapiens, UniProt Q06124+P40337). The experiment in a line: Protac activity at VHL1/SHP2 in human MV4-11 cells assessed as induction of SHP2 degradation at 0.1 uM measured after 24 hrs by Western blot analysis relative to control. It counts as cell-based. The gist of the method:
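MV4;11 cells in IMDM + 10% FBS were exposed to degrader for 24 h. SHP2 was quantified by Western blot densitometry, with background-subtracted band divided by net GAPDH loading-control band. Average of three independent experiments.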
In general terms: In western blotting, separated proteins are transferred to a membrane and probed.

Test [2] has as its target T1, von Hippel-Lindau disease tumor suppressor/Tyrosine-protein phosphatase non-receptor type 11. The test can be described thus: Protac activity at VHL1/SHP2 in human KYSE520 cells assessed as induction of SHP2 degradation at 0.1 uM measured after 6 hrs by Western blot analysis relative to control. It counts as cell-based. In outline:
(§1)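 KYSE520 cells in RPMI 1640 + 10% FBS, 37 °C, 5% CO2, were exposed to degrader for 6 h. SHP2 was measured by Western blot and densitometry, with background-subtracted band normalized to net GAPDH band. Values are the average of three independent experiments.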

For test [3] the target is unchanged. The experiment in a line: Protac activity at VHL1/SHP2 in human KYSE520 cells assessed as induction of SHP2 degradation at 1 uM measured after 6 hrs by Western blot analysis relative to control. Type of test: cell-based. The gist of the method: as §1
For the next test, the system named is MV4-11. The test can be described thus: Growth inhibition of human MV4-11 cells measured after 4 days by WST8 assay. The conditions noted are these: MV4-11, 96 h. A general note: Tetrazolium assays rely on reduction of a dye to a coloured formazan, in cell work by metabolically active cells.
For a further test, the system named is KYSE-520 cell line. The experiment in a line: Growth inhibition of human KYSE520 cells measured after 4 days by WST8 assay. As to conditions: KYSE-520, 96 h.

T1 sequence (P40337 whole entry partner): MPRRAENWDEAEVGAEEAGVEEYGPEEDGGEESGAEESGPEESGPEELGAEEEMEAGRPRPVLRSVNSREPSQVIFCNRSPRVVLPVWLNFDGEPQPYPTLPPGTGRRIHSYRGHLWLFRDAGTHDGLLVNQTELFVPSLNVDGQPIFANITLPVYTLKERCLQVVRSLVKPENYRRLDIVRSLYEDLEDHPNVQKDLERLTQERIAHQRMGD
T1 sequence (Q06124 2-593 limits assumed): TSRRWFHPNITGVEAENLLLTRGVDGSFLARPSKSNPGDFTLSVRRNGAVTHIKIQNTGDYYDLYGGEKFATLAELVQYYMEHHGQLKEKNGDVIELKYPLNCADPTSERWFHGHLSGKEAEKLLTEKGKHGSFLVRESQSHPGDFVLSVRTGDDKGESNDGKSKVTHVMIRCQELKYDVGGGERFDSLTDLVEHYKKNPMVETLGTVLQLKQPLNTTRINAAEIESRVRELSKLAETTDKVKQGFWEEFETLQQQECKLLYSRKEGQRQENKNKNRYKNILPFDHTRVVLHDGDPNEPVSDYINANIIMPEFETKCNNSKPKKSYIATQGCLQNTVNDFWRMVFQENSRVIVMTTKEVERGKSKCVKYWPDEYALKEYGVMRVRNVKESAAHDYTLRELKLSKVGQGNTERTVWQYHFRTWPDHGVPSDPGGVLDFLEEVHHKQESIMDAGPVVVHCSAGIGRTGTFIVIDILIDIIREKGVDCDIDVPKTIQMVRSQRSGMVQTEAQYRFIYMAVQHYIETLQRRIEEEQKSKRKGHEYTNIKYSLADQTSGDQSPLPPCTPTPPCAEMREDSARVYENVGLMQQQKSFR

Regarding `Cc1ncsc1-c1ccc([C@H](C)NC(=O)[C@@H]2C[C@@H](O)CN2C(=O)[C@@H](NC(=O)COCCOCCOCCOCCNC(=O)CCC(=O)Nc2cccc(Sc3ncc(N4CCC(C)(N)CC4)nc3N)c2Cl)C(C)(C)C)cc1` (single isomer, unassigned), the Activity was 95% in test [1], 53% in test [2] and > 95% in test [3].
`Cc1ncsc1-c1ccc([C@H](C)NC(=O)[C@@H]2C[C@@H](O)CN2C(=O)[C@@H](NC(=O)CCCNC(=O)CC(=O)Nc2cccc(Sc3ncc(N4CCC(C)(N)CC4)nc3N)c2Cl)C(C)(C)C)cc1` (single isomer, unassigned): the Activity in test [2] amounted to 9%; in test [3], 7%.
Taken in the same sequence, the figures for `Cc1ncsc1-c1ccc([C@H](C)NC(=O)[C@@H]2C[C@@H](O)CN2C(=O)[C@@H](NC(=O)CCNC(=O)CC(=O)Nc2cccc(Sc3ncc(N4CCC(C)(N)CC4)nc3N)c2Cl)C(C)(C)C)cc1` were 4% and 0%.
`Cc1ncsc1-c1ccc([C@H](C)NC(=O)[C@@H]2C[C@@H](O)CN2C(=O)[C@@H](NC(=O)CCCCCCCCCCCCCCC(=O)Nc2cccc(Sc3ncc(N4CCC(C)(N)CC4)nc3N)c2Cl)C(C)(C)C)cc1` (single isomer, unassigned): the Activity in test [1] came out at 8%; in test [2], 62%; in test [3] it was 90%.
Turning to `CC(=O)Nc1cccc(Sc2ncc(N3CCC(C)(N)CC3)nc2N)c1Cl`, the figures for the IC50 in the test with MV4-11 and in the test on KYSE-520 cell line were 6.6 µM and 39.4 µM, respectively.
Turning to `Cc1ncsc1-c1ccc([C@H](C)NC(=O)[C@@H]2C[C@@H](O)CN2C(=O)[C@@H](NC(=O)CCOCCOCCOCCNC(=O)CCC(=O)Nc2cccc(Sc3ncc(N4CCC(C)(N)CC4)nc3N)c2Cl)C(C)(C)C)cc1` (single isomer, unassigned), the Activity in test [1] is 85%; in test [2] it was 32%; in test [3], 87%.
Take `Cc1ncsc1-c1ccc([C@H](C)NC(=O)[C@@H]2C[C@@H](O)CN2C(=O)[C@@H](NC(=O)CCCCCCCCCN2CCN(C(=O)CCC(=O)Nc3cccc(Sc4ncc(N5CCC(C)(N)CC5)nc4N)c3Cl)CC2)C(C)(C)C)cc1` (single isomer, unassigned): the Activity in test [1], in test [2] and in test [3] was > 95% each time.
With `Cc1ncsc1-c1ccc([C@H](C)NC(=O)[C@@H]2C[C@@H](O)CN2C(=O)[C@@H](NC(=O)CCCCCCCNC(=O)CC(=O)Nc2cccc(Sc3ncc(N4CCC(C)(N)CC4)nc3N)c2Cl)C(C)(C)C)cc1` (single isomer, unassigned), the figures for the Activity in test [2] and in test [3] were 20% and 14%, respectively.
As for `Cc1ncsc1-c1ccc([C@H](C)NC(=O)[C@@H]2C[C@@H](O)CN2C(=O)[C@@H](NC(=O)CCCCCCNC(=O)CC(=O)Nc2cccc(Sc3ncc(N4CCC(C)(N)CC4)nc3N)c2Cl)C(C)(C)C)cc1` (single isomer, unassigned), the Activity in test [2] and in test [3] was 0% in each case.
For `Cc1ncsc1-c1ccc([C@H](C)NC(=O)[C@@H]2C[C@@H](O)CN2C(=O)[C@@H](NC(=O)CCCCCCCCCCN2CCN(CC(=O)Nc3cccc(Sc4ncc(N5CCC(C)(N)CC5)nc4N)c3Cl)CC2)C(C)(C)C)cc1` (single isomer, unassigned), the figures for the Activity in test [1], in test [2] and in test [3] were 47%, 85% and > 95%, respectively.
Taken in the same sequence, the figures for `Cc1ncsc1-c1ccc([C@H](C)NC(=O)[C@@H]2C[C@@H](O)CN2C(=O)[C@@H](NC(=O)CCCCN2CCN(CCCCNC(=O)CCC(=O)Nc3cccc(Sc4ncc(N5CCC(C)(N)CC5)nc4N)c3Cl)CC2)C(C)(C)C)cc1` (single isomer, unassigned) were 9%, 0% and 82%.
Consider `Cc1ncsc1-c1ccc([C@H](C)NC(=O)[C@@H]2C[C@@H](O)CN2C(=O)[C@@H](NC(=O)CCCCCCCCCCCNC(=O)CCCC(=O)Nc2cccc(Sc3ncc(N4CCC(C)(N)CC4)nc3N)c2Cl)C(C)(C)C)cc1` (single isomer, unassigned), for which the Activity in test [2] and in test [3] was > 95% in each case.
Turning to `Cc1ncsc1-c1ccc([C@H](C)NC(=O)[C@@H]2C[C@@H](O)CN2C(=O)[C@@H](NC(=O)CCCCNC(=O)CC(=O)Nc2cccc(Sc3ncc(N4CCC(C)(N)CC4)nc3N)c2Cl)C(C)(C)C)cc1` (single isomer, unassigned), the Activity worked out at 13% in test [2] and 6% in test [3].
Regarding `Cc1ncsc1-c1ccc([C@H](C)NC(=O)[C@@H]2C[C@@H](O)CN2C(=O)[C@@H](NC(=O)CCCCCCCOc2ccc(NC(=O)CCC(=O)Nc3cccc(Sc4ncc(N5CCC(C)(N)CC5)nc4N)c3Cl)cc2)C(C)(C)C)cc1`, the Activity in test [1], in test [2] and in test [3] was > 95% in each case.
For `Cc1ncsc1-c1ccc([C@H](C)NC(=O)[C@@H]2C[C@@H](O)CN2C(=O)[C@@H](NC(=O)CCCCCCCCCNC(=O)CC(=O)Nc2cccc(Sc3ncc(N4CCC(C)(N)CC4)nc3N)c2Cl)C(C)(C)C)cc1` (single isomer, unassigned), the Activity in test [2] and in test [3] was > 95% throughout.
On to `Cc1ncsc1-c1ccc([C@H](C)NC(=O)[C@@H]2C[C@@H](O)CN2C(=O)[C@@H](NC(=O)CCCCCCCCCCCNC(=O)CC(=O)Nc2cccc(Sc3ncc(N4CCC(C)(N)CC4)nc3N)c2Cl)C(C)(C)C)cc1` (single isomer, unassigned), for which the Activity is > 95% in test [2] and 93% in test [3].
Take `Cc1ncsc1-c1ccc([C@H](C)NC(=O)[C@@H]2C[C@@H](O)CN2C(=O)[C@@H](NC(=O)CCCCCCCCCCNC(=O)CCC(=O)Nc2cccc(Sc3ncc(N4CCC(C)(N)CC4)nc3N)c2Cl)C(C)(C)C)cc1`: the Activity in test [2] and in test [3] was > 95% in each case.
Take `CC1(N)CCN(c2cnc(-c3cccc(Cl)c3Cl)c(N)n2)CC1`: the 50% inhibitory concentration (IC50) (usually the concentration that gives 50% inhibition) with MV4-11 was found to be 1 µM; with KYSE-520 cell line, 18.2 µM.
Consider `Cc1ncsc1-c1ccc([C@H](C)NC(=O)[C@@H]2C[C@@H](O)CN2C(=O)[C@@H](NC(=O)CCCCCCCCCCCNC(=O)CCC(=O)Nc2cccc(Sc3ncc(N4CCC(C)(N)CC4)nc3N)c2Cl)C(C)(C)C)cc1`, for which the Activity in test [2] and in test [3] was > 95% each time.
As to `Cc1ncsc1-c1ccc([C@H](C)NC(=O)[C@@H]2C[C@@H](O)CN2C(=O)[C@@H](NC(=O)CCCCCCCCCCCN2CCN(CC(=O)Nc3cccc(Sc4ncc(N5CCC(C)(N)CC5)nc4N)c3Cl)CC2)C(C)(C)C)cc1` (single isomer, unassigned), the Activity in test [1] is 6%; in test [2] it was 80%; in test [3] it was > 95%.
Turning to `Cc1ncsc1-c1ccc([C@H](C)NC(=O)[C@@H]2C[C@@H](O)CN2C(=O)[C@@H](NC(=O)CCCCCNC(=O)CC(=O)Nc2cccc(Sc3ncc(N4CCC(C)(N)CC4)nc3N)c2Cl)C(C)(C)C)cc1` (single isomer, unassigned), the Activity in test [2] came out at 0%; in test [3] it was 3%.
Taken in the same sequence, the figures for `Cc1ncsc1-c1ccc([C@H](C)NC(=O)[C@@H]2C[C@@H](O)CN2C(=O)[C@@H](NC(=O)CCCCCCCCNC(=O)CC(=O)Nc2cccc(Sc3ncc(N4CCC(C)(N)CC4)nc3N)c2Cl)C(C)(C)C)cc1` (single isomer, unassigned) were 81% and 80%.
For the compound `Cc1ncsc1-c1ccc([C@H](C)NC(=O)[C@@H]2C[C@@H](O)CN2C(=O)[C@@H](NC(=O)COCCOCCOCCNC(=O)CCC(=O)Nc2cccc(Sc3ncc(N4CCC(C)(N)CC4)nc3N)c2Cl)C(C)(C)C)cc1` (single isomer, unassigned), the Activity is > 95% in test [1], 80% in test [2] and > 95% in test [3].
For `Cc1ncsc1-c1ccc([C@H](C)NC(=O)[C@@H]2C[C@@H](O)CN2C(=O)[C@@H](NC(=O)CCCCCCCCCCNC(=O)CC(=O)Nc2cccc(Sc3ncc(N4CCC(C)(N)CC4)nc3N)c2Cl)C(C)(C)C)cc1` (single isomer, unassigned), the Activity in test [2] and in test [3] was > 95% in each case.
